Rtt109 Vps75: C. albicans Rtt109 histone acetyltransferase inhibition | Q5AAJ8 | purified Rtt109/Vps75, ThioGlo CoA-SH fluorescence, 4 h | inhibition, % at 34.9 µM | 0.16% of 330,000 active;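 active means inhibition of at least 50% in every replicate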
dFosB act-1: enhances mouse delta FosB homodimer DNA binding; P13346; purified delta FosB, TAMRA-CDK5 oligo fluorescence polarization; percent of positive-control signal above neutral wells; activation, % at 25 µM; 0.99% of 340,000 active; AID 493131;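 active means mean activation above about 17%, with every replicate also reaching it, limit read from the data, passing the limit was not always enough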
Target sequence (P13346 whole entry, looked up): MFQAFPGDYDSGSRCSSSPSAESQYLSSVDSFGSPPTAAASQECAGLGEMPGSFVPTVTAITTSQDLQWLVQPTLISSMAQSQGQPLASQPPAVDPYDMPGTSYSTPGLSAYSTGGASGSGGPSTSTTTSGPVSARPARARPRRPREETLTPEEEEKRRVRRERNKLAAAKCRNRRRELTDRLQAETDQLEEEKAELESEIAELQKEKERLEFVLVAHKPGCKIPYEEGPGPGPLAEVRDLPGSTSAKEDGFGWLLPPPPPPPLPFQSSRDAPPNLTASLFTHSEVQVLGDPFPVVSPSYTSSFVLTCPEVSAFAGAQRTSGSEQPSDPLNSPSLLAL
DYRK1A inh: blocks rat Dyrk1A kinase activity | ADP-Glo luminescence, NFATc1 peptide | inhibition, % at 12.5 µM | 0.43% of 310,000 active; in the data active means inhibition above about 50%;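 further: plate controls were vehicle with enzyme for no effect and no enzyme for full effect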
CAL PDZ FP-1: human CAL PDZ-peptide interaction inhibition; purified CAL PDZ, TMR-peptide fluorescence polarization, 1 h; inhibition, % at 20 µM; 0.02% of 330,000 active;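 active means highest replicate inhibition of at least 40%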;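 further: plate controls were DMSO neutral control wells for no effect and unlabeled competitor peptide control wells for full effect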
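Control set: unlabelled peptide and DMSO controls / Material: purified CerCALP PDZ construct / Timing: 1 h incubation at room temperature before polarization reading / Doses: 20 µM, one dose / Detection: fluorescence polarization (mP)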
CDK5 inh: blocks human CDK5/p35 kinase activity | Q00535+Q15078 | Recombinant CDK5/p35, ADP-Glo luminescence, 60 min | inhibition, % at 10 µM | 0.01% of 330,000 active | AID 488839;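 active means highest replicate inhibition of at least 50% and at least 75% of replicates reaching 50%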;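 further: plate controls were DMSO neutral control for no effect and GW8510 at 10 µM for full effect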
CAL PDZ FP-2: inhibitors of human CAL PDZ peptide binding; inhibition, % at 24.9 µM; purified CAL PDZ, TMR-peptide fluorescence polarization, 1 h; 0.92% of 300,000 active;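 active means mean inhibition of at least 30% with at least half of replicates also reaching 30%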;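 further: 0% = DMSO neutral control and 100% = excess unlabeled competitor peptide PRC23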
dFosB act-2: activators of mouse delta FosB homodimer DNA binding; shares compounds with dFosB act-1; 2,400 tested, under 10 active; purified delta FosB, TAMRA-CDK5 oligo fluorescence polarization; normalised: neutral wells 0, positive control 100; activation, % at 24.9 µM;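 active means highest replicate activation at or above 34% and every replicate reaching that threshold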;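 further: higher polarization means more probe DNA bound by delta FosB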
Starred values were filed as active, the others as inactive; x = no result given. This is a sample that favours compounds with a hit; in the whole collection about 2.2% have one here.

SMILES	Rtt109 Vps75	dFosB act-1	DYRK1A inh	CAL PDZ FP-1	CDK5 inh	CAL PDZ FP-2	dFosB act-2
O=C(CCC(=O)Nc1ccccc1)NNC(=O)C(c1ccccc1)c1ccccc1	-2.6	42.1*	-1.9	-0.4	-0.9	-2.2	1.0
O=C(COC(=O)c1cccnc1Cl)NCc1ccc2c(c1)OCO2	4.3	7.8	0.1	-0.2	-1.0	-0.3	x
COc1ccc(NC(=O)c2cccc(N3C(=O)C4C5C=CC(C5)C4C3=O)c2)c(OC)c1 (stereo not given)	2.0	-8.6	-4.3	-0.3	-2.5	-5.2	x
CCCCN(C(=O)CSCC(=O)Nc1ccc(C)cc1)c1c(N)n(Cc2ccccc2)c(=O)[nH]c1=O	33.4	-1.5	17.1	-2.5	3.4	3.3	x
COC(=O)c1ccccc1-n1c(C)nc(=O)c(-c2ccccc2)c1C	x	-1.2	-0.2	-0.2	0.3	-3.3	x
CCOC(=O)c1sc(NC(=O)CN2C(=O)c3cccc4cccc(c34)C2=O)nc1C	-2.9	47.3*	-3.0	-3.3	-0.1	-4.4	-5.9
Cc1ccc(-n2nc3c(=O)n(CC(=O)NCc4ccccc4Cl)nc(C)c3c2C)cc1	4.6	-13.5	-2.3	-0.7	-0.7	x	x
COc1cccc(C(=O)c2cc3cc(Cl)ccc3[nH]2)c1	0.5	-6.8	-3.8	-0.4	0.1	-1.7	x
CCCc1cc(=O)oc2cc(OCC(=O)NCCc3c[nH]c4ccc(OC)cc34)ccc12	2.2	18.5*	2.6	1.0	-0.9	-2.0	1.6
O=C(CCCCl)Nc1nc(-c2ccc3c(c2)OCCO3)cs1	-10.2	-0.9	20.9	-1.6	-0.7	7.2	x
CC(=O)NC(=O)c1ccc(-c2ccc(Cl)cc2)o1	x	25.7*	2.2	-2.0	-0.8	-0.4	0.9
COc1ccc(-n2nc(C(=O)Nc3ccc4c(c3)OCO4)c3c4ccccc4n(C)c3c2=O)cc1	-0.2	6.2	-1.2	-2.3	0.4	-1.3	x
O=C(NC1CCCCC1)C(c1ccc(F)cc1)N(Cc1cccs1)C(=O)CN1C(=O)c2ccccc2S1(=O)=O (stereo not given)	-4.0	28.7*	3.5	-2.2	1.8	-3.7	-0.1
COc1cccc(C(=O)Nc2ccc3c(c2)C(=O)NC3=O)c1	-3.9	23.2*	0.9	-1.7	-1.0	x	3.1
CN(C)CCN(C(=O)/C=C/c1cccs1)c1nc2c(F)cc(F)cc2s1	13.6	53.1*	-7.0	-0.8	2.9	1.0	4.4
COC(=O)c1ccc(/C=N/NC(=O)CC(=O)NCc2cccnc2)cc1	6.3	-10.7	-1.7	0.3	1.0	3.4	x
COc1ccccc1Cn1c(/C=C/c2ccccc2)nc2ccccc21	-2.5	-1.0	2.6	-0.4	1.6	-4.7	x
Cc1cc(C)cc(C(=O)Nc2ccc(NC(=O)c3cccs3)cc2)c1	-5.0	24.7*	1.7	-2.1	0.2	0.2	3.9
Cc1ccc(-n2nc3c(=O)n(CC(=O)NCc4ccccc4)nc(C)c3c2C)cc1	-1.9	20.8*	-7.5	-0.1	-2.5	-4.1	-0.4
Nc1nc(SCC(=O)Nc2ccc(C(F)(F)F)cc2)[nH]c(=O)c1NC(=O)c1ccc(F)c(F)c1	-6.9	49.9*	-5.1	-2.5	1.3	-0.1	-0.6
O=C(NNC(=O)c1cc(Cl)ccc1O)c1ccc(NS(=O)(=O)c2cccs2)cc1	0.0	-4.4	6.7	-1.2	-1.0	3.4	x
COc1ccc(OC)c2sc(NC(=O)c3cccc(N4C(=O)CCC4=O)c3)nc12	-30.8	67.5*	2.5	-4.7	-2.1	x	2.3
Cc1cc(NC(=O)CSc2nnc(COc3cccc(C)c3C)n2C)no1	5.9	21.2*	7.3	0.3	4.1	x	3.1
Cc1ccccc1C(=O)Nc1nnc(CC(=O)N/N=C/c2ccncc2)s1	3.0	38.3*	x	-0.6	0.5	-6.5	-0.1
O=C(C[C@H]1C/C=C\C[C@@H](Cc2ccc(F)cc2)C(=O)O[C@@H](c2ccccc2)CNC1=O)N[C@@H](CO)Cc1ccccc1	-0.6	48.9*	0.0	0.1	1.1	-0.5	2.8
SMILES	Rtt109 Vps75	dFosB act-1	DYRK1A inh	CAL PDZ FP-1	CDK5 inh	CAL PDZ FP-2	dFosB act-2
COc1ccc(OC)c(N(CC(=O)NC2CCCCCC2)S(=O)(=O)c2ccc(C)cc2)c1	-3.8	-8.4	-1.1	-2.1	-3.4	-2.3	x
COc1ccc(C(=O)Nc2ccccc2-c2nnn(CC(N)=O)n2)cc1	-1.3	43.7*	7.2	-3.1	3.1	7.2	3.5
Cc1ccc(NC(=O)CSc2nc3nc(C)cc(C)c3c(=O)[nH]2)cc1	0.1	22.1*	-4.1	x	-0.3	37.3*	3.8
CC(C)c1ccc(N(C(=O)c2snc(C(N)=O)c2N)C(C(=O)NC2CCCC2)c2ccncc2)cc1 (stereo not given)	-5.3	40.2*	2.7	-1.7	-7.3	3.2	-1.3
COc1cc(NC(=O)c2cc(-c3cccnc3)nc3ccc(Br)cc23)cc(OC)c1	0.4	63.1*	x	-0.3	-0.6	-3.6	1.0
Cc1ccc(CNC(=O)COC(=O)c2cc(=O)[nH]c3ccccc23)cc1	1.4	54.7*	-1.6	-0.8	0.0	-2.3	-1.4
CC1CC(C)CN(S(=O)(=O)c2ccc(C(=O)Nc3sccc3C(N)=O)cc2)C1 (stereo not given)	-6.3	28.6*	-1.7	0.1	1.3	x	1.9
CCOc1ccc(-c2c(C(=O)N/N=C/c3ccc(C)s3)nnn2-c2nonc2N)cc1	16.7	57.8*	-0.5	-0.1	3.3	3.8	2.7
O=C(c1ccc(Br)cc1)N(Cc1nc2ccccc2c(=O)[nH]1)C1CCCC1	12.1	-0.7	24.3	-2.3	-0.2	0.4	x
CN(C)CCN(C(=O)c1ccc2ccccc2c1)c1nc2cc3c(cc2s1)OCCO3	3.1	15.1	4.2	-1.6	-0.9	-0.3	x
COc1ccccc1NC(=O)N(Cc1cccs1)Cc1cc2cc3c(cc2[nH]c1=O)OCO3	-0.5	2.6	-4.1	-0.1	-2.2	2.9	x
O=C(COC(=O)c1cc(=O)[nH]c2ccccc12)Nc1ccc(Cl)cn1	-9.0	19.1*	0.2	-3.4	-0.4	0.8	1.4
Cc1cccc(C)c1NC(=O)COC(=O)c1cc(=O)[nH]c2ccccc12	-4.8	42.5*	x	-0.3	0.0	-0.7	2.7
Nc1ccc(Br)c2cccnc12	4.5	-2.6	5.7	-1.3	0.0	-1.0	x
CC(C)(C)c1ccc(S(=O)(=O)NCC(=O)N2CCN(Cc3ccccc3)CC2)cc1	3.9	-9.4	12.1	-3.1	0.8	-2.4	x
COc1ccc(/C=C(\C#N)C(=O)OCC(=O)NCc2ccccc2OC)cc1	-3.1	30.5*	-2.0	-1.1	1.4	-1.0	3.6
CN(C)CCN(C(=O)c1ccc(Br)s1)c1nc2cc3c(cc2s1)OCCO3	20.5	18.6*	0.5	-1.3	-3.1	-3.1	1.9
Cc1noc(C)c1C(=O)Nc1ccc2ccccc2c1	-5.8	4.3	3.2	-1.5	0.1	-4.0	x
COc1ccccc1CC(NC(C)=O)C(=O)NC1CCN(C(=O)c2ccc([N+](=O)[O-])cc2)CC1 (stereo not given)	7.2	-2.5	-4.5	-1.4	0.6	1.6	x
